Data on one molecule can be found in article PMC8048584 (Chemmedchem, 2021).

This assay deals with human DDR1 (Homo sapiens, UniProt Q08345). As to the kind of experiment: Off-chip Mobility Shift Assay. It counts as biochemical. In a few lines: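 Carried out by a contract kinase profiling service, with details in the Supporting Information. IC50 (50 % inhibition) was read from semi-logarithmic dose-response plots of the test compound. Each value is the mean of duplicate samples.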
Chain of human DDR1 (Q08345 19-913): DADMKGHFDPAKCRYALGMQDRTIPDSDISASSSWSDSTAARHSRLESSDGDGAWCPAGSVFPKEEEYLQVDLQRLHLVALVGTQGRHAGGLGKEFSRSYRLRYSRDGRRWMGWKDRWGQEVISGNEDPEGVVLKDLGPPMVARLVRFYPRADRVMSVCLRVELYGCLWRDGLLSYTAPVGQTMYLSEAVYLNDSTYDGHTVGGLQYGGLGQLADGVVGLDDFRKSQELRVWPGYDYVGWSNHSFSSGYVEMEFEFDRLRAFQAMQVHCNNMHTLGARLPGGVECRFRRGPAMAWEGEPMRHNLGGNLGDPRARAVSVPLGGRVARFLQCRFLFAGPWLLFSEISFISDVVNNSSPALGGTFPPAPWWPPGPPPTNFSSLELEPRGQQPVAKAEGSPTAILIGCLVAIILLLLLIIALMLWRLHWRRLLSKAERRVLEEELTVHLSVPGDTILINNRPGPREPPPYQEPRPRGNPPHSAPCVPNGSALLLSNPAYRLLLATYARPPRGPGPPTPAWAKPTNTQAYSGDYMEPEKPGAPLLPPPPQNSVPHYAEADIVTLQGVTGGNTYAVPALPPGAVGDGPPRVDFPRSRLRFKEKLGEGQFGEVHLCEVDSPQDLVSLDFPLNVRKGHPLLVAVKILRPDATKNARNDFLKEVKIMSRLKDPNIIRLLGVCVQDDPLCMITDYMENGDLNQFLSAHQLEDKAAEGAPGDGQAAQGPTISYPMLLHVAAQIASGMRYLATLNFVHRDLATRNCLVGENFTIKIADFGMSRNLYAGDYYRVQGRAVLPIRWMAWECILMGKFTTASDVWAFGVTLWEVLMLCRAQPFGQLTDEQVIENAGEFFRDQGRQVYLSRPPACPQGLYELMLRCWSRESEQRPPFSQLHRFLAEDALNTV

The IC50 is the midpoint of a concentration-inhibition curve. Regarding `O=C(Nc1ccc(Cl)c(COc2cccnc2)c1)c1cccc(C(F)(F)F)c1` [Compound 3, N‐(4‐chloro‐3‐((pyridin‐3‐yloxy)methyl)phenyl)‐3‐(trifluoromethyl)benzamide], the IC50 amounted to 92.5 nM.
